Measured values pooled from the literature.
Lines come from different studies, so protocols differ.
RPS6KA1 N-terminal kinase domain: Ribosomal protein S6 kinase alpha-1, N-terminal kinase domain (RPS6KA1, Homo sapiens, UniProt Q15418)
RPS6KA1: Ribosomal protein S6 kinase alpha-1 (RPS6KA1, Homo sapiens, UniProt Q15418)
RPS6KA1 C-terminal kinase domain: Ribosomal protein S6 kinase alpha-1, C-terminal kinase domain (RPS6KA1, Homo sapiens, UniProt Q15418)

O=C(Nc1cnc(Oc2ccc(F)cc2)nc1)N1CCc2ncccc2[C@@H]1c1ccc(F)cc1
remaining binding (RPS6KA1 N-terminal kinase domain; cell-free assay; competition with immobilised ligand; 1 µM): 71%

Nc1nc(Nc2ccc(S(N)(=O)=O)cc2)nn1C(=O)c1c(F)cccc1F
remaining signal (RPS6KA1; cell-free assay; 0.5 µM): 42.1%

C=CC(=O)Nc1cc(Nc2nccc(Nc3cc(Cl)c(F)cc3C(C)(C)O)n2)c(OC)cc1N1CC[C@@H](N(C)C)C1
inhibition (RPS6KA1; enzyme activity; inhibitor; 1 µM): 9%

Cc1cnc(NC2CCOCC2)nc1-n1cnc(C(=O)NC(CN)c2cc(F)cc(Cl)c2)c1 (centres unmarked)
remaining activity (RPS6KA1; enzyme activity; inhibitor; radiometric; 1 µM): 44%

COc1cc2ncnc(Nc3ccc(F)c(Cl)c3)c2cc1OCCCN1CCOCC1
remaining signal (RPS6KA1; cell-free assay; 0.5 µM): 97.3%

CN1CC(Oc2cnc(C#N)cc2-c2ccn3nc(NC(=O)C4CC4)cc3c2)C1
inhibition (RPS6KA1; enzyme activity; inhibitor; 1 µM): 31%

CC(C)(C)c1nc2c(s1)c1nc(N)ncc1c1ccc(NS(=O)(=O)c3c(F)cccc3F)c(F)c12
remaining activity (RPS6KA1; enzyme activity; inhibitor; radiometric; 1 µM): 107%

CN(c1ncccc1CNc1nc(Nc2ccc3c(c2)CC(=O)N3)ncc1C(F)(F)F)S(C)(=O)=O
inhibition (RPS6KA1; enzyme activity; inhibitor; 1 µM): 84.8%

Nc1nc(NC2CCCCC2)sc1C(=O)c1ccccc1
remaining activity (RPS6KA1; enzyme activity; inhibitor; 10 µM): 67%

CCCCN(CCCC)C(=O)CN1C[C@H](c2cc(OC)c3c(c2)OCO3)[C@@H](C(=O)O)[C@@H]1CC(C)(C)CCC
remaining binding (RPS6KA1 N-terminal kinase domain; cell-free assay; competition with immobilised ligand; 1 µM): 97.7%

COc1cc2ncnc(Nc3ccc(Oc4ccccc4)c(C)c3C)c2cc1OC
inhibition (RPS6KA1; enzyme activity; inhibitor; 1 µM): -2%

CNC(=O)c1cc(Oc2ccc(NC(=O)Nc3ccc(Cl)c(C(F)(F)F)c3)cc2)ccn1
inhibition (RPS6KA1; enzyme activity; inhibitor; 10 µM): 25%

C[C@@H]1CCN(C(=O)CC#N)C[C@@H]1N(C)c1ncnc2[nH]ccc12
remaining signal (RPS6KA1; cell-free assay; inhibitor; 0.5 µM): 90.9%

CC/C(=N\NC(=O)NCc1cccc(O)c1)c1ccc(O)c(C)c1O
inhibition (RPS6KA1; enzyme activity; inhibitor; 0.1 µM): 72.1%

CNC(=O)c1ccc(Nc2ncc(C(F)(F)F)c(NCc3nccnc3N(C)S(C)(=O)=O)n2)cc1
remaining binding (RPS6KA1 C-terminal kinase domain; cell-free assay; competition with immobilised ligand; 0.1 µM): 71%

C[C@H]1CCN(c2nccc(-c3cnn4ncccc34)n2)C1
remaining binding (RPS6KA1 C-terminal kinase domain; binding; competition with immobilised ligand; 1 µM): 30%

Oc1cccc(-c2nc(N3CCOCC3)c3oc4ncccc4c3n2)c1
remaining activity (RPS6KA1; enzyme activity; inhibitor; 10 µM): 101%

O=C(Nc1cnn(-c2csc(C(=O)NC3COC3)c2)c1)Nc1c(F)cccc1Cl
remaining activity (RPS6KA1; enzyme activity; inhibitor; 5 µM): 96.3%

CCOc1cc(-c2nncn2C)ccc1Nc1ncc2cc(C)nc(NCC(C)(C)C)c2n1
inhibition (RPS6KA1; enzyme activity; inhibitor; FRET; 1 µM): < 15%

N[C@@H]1CCN(c2nccc(-c3cnn4ncccc34)n2)C1
remaining binding (RPS6KA1 C-terminal kinase domain; binding; competition with immobilised ligand; 1 µM): 100%

O=C1NC(=O)c2cc(Nc3ccc(F)cc3)c(Nc3ccc(F)cc3)cc21
remaining signal (RPS6KA1; cell-free assay; 0.5 µM): 97.7%

Nc1ncnc2occ(-c3ccc(NC(=O)Nc4cc(C(F)(F)F)ccc4F)cc3)c12
remaining signal (RPS6KA1 N-terminal kinase domain; cell-free assay; inhibitor; 20 µM): 2%

O=C(N[C@H]1CCCCC/C=C\C2C[C@@]2(C(=O)O)NC(=O)[C@@H]2C[C@@H](Oc3ccncc3)CN2C1=O)OC1CCCC1 (some centres unmarked)
remaining binding (RPS6KA1 N-terminal kinase domain; binding; competition with immobilised ligand; 1 µM): 100%

c1cnn2ncc(-c3ccnc(N4CCC45COC5)n3)c2c1
remaining binding (RPS6KA1 N-terminal kinase domain; binding; competition with immobilised ligand; 1 µM): 90%

CC(=O)c1c(NS(C)(=O)=O)c2cc(-c3ccc(Cl)cc3)c(-c3ccc(Cl)cc3Cl)nc2n(C)c1=O
remaining binding (RPS6KA1 N-terminal kinase domain; cell-free assay; competition with immobilised ligand; 1 µM): 93%

CCCCNc1ncc2c(-c3ccc(F)cc3)nn(C[C@H]3CC[C@H](N)CC3)c2n1
inhibition (RPS6KA1 C-terminal kinase domain; target engagement in cells; inhibitor; chemoproteomics; 20 mM): 63.4%

CCN(CC)CCNC(=O)c1c(C)[nH]c(/C=C2\C(=O)Nc3ccc(F)cc32)c1C
remaining signal (RPS6KA1; cell-free assay; 0.5 µM): 28%

Nc1nc(Nc2ccccc2)sc1C(=O)c1c(F)cccc1F
remaining activity (RPS6KA1; enzyme activity; inhibitor; 10 µM): 29%

CC(C)c1ccc(NC(=O)c2cccs2)c(-c2nc3ccccc3[nH]c2=O)c1
activity vs control (RPS6KA1; enzyme activity; inhibitor; 1 µM): 96%

N#CCCc1ccc2c(c1)-c1[nH]c3ccc([N+](=O)[O-])cc3c1CC(=O)N2
remaining signal (RPS6KA1; cell-free assay; 0.5 µM): 59.9%

COc1cc(Nc2cnc(C#N)c(O[C@H](C)CN(C)C)n2)ncc1-c1cnn(C)c1
remaining activity (RPS6KA1; enzyme activity; inhibitor; radiometric; 1 µM): 4%

CNCc1ccccc1-c1csc([C@H](C)Nc2nc(C)nc3cc(OC)c(OC)cc23)c1
remaining binding (RPS6KA1 C-terminal kinase domain; cell-free assay; competition with immobilised ligand; 1 µM): 100%

Cc1ccc(C(=O)NCc2ccsc2)cc1C#Cc1cn(C(C)C)c2ncnc(N)c12
activity vs control (RPS6KA1; enzyme activity; inhibitor; 1 µM): 101%

Nc1cnc(N2CCc3cc(S(=O)(=O)Nc4c(F)cc(Cl)cc4F)cc(N4CCCC4=O)c32)nc1
remaining binding (RPS6KA1 N-terminal kinase domain; cell-free assay; competition with immobilised ligand; 1 µM): 93%

CN(C)c1ncc(F)c(-c2cnn3ncccc23)n1
remaining binding (RPS6KA1 C-terminal kinase domain; binding; competition with immobilised ligand; 1 µM): 100%

CC(C)(O)c1cncc(-c2nc3ccc(F)cc3n2C2CC2)c1
remaining binding (RPS6KA1 C-terminal kinase domain; cell-free assay; competition with immobilised ligand; 1 µM): 100%

CC1CCCN1c1nccc(-c2cnn3ncccc23)n1 (centres unmarked)
remaining binding (RPS6KA1 C-terminal kinase domain; binding; competition with immobilised ligand; 1 µM): 77%

Cn1cncc1C1=CN(c2ncnc3[nH]cnc23)CCS1
inhibition (RPS6KA1; enzyme activity; inhibitor; radiometric; 50 nM): 13%

Cc1cc(NC(=O)c2cccc3cc(-c4cccc5[nH]nc(N)c45)ccc23)ccc1F
activity vs control (RPS6KA1; enzyme activity; inhibitor; 0.1 µM): 115%

FC(F)c1nc2ccccc2n1-c1nc(N2CCOCC2)nc(N2CCOCC2)n1
remaining activity (RPS6KA1; enzyme activity; inhibitor; 10 µM): 95%

Cc1sc(C(=O)NC2COC2)cc1-n1cc(NC(=O)Nc2c(F)cccc2Cl)cn1
remaining activity (RPS6KA1; enzyme activity; inhibitor; 10 µM): 93.2%
